Reference: ChEMBL document CHEMBL4387702, “Design and synthesis novel di-carbonyl analogs of curcumin (DACs) act as potent anti-inflammatory agents against LPS-induced acute lung injury (ALI)” (Eur J Med Chem, 2019)
Calls of active or inactive are those of the source. The calls are words filed in the database; no cut-off is given here.

Assays:
RAW264.7 [1] = experiment: Inhibition of MAPK/NFkappaB in ICR mouse RAW264.7 cells assessed as reduction in LPS-induced TNFalpha production at 10 uM pretreated for 0.5 hrs followed by LPS challenge and measured after 24 hrs by ELISA relative to control; format: cell-based
RAW264.7 [2] = experiment: Inhibition of MAPK/NFkappaB in ICR mouse RAW264.7 cells assessed as reduction in LPS-induced IL6 production at 10 uM pretreated for 0.5 hrs followed by LPS challenge and measured after 24 hrs by ELISA relative to control; format: cell-based
RAW264.7 [3] = experiment: Cytotoxicity against ICR mouse RAW264.7 cells assessed as effect on cell proliferation at 10 uM after 24 hrs by MTT assay; format: cell-based; conditions: raw264.7, 24 h
RAW264.7 [4] = experiment: Inhibition of MAPK/NFkappaB in ICR mouse RAW264.7 cells assessed as reduction in LPS-induced TNF-alpha production at 10 uM pretreated for 0.5 hrs followed by LPS challenge and measured after 24 hrs by ELISA relative to piperlongumine; format: cell-based
RAW264.7 [5] = experiment: Inhibition of MAPK/NFkappaB in ICR mouse RAW264.7 cells assessed as reduction in LPS-induced TNF-alpha production at 10 uM pretreated for 0.5 hrs followed by LPS challenge and measured after 24 hrs by ELISA relative to curcumin; format: cell-based
RAW264.7 [6] = experiment: Inhibition of MAPK/NFkappaB in ICR mouse RAW264.7 cells assessed as reduction in LPS-induced IL6 production at 10 uM pretreated for 0.5 hrs followed by LPS challenge and measured after 24 hrs by ELISA relative to piperlongumine; format: cell-based
[7] = test system: peritoneal macrophages (Mus musculus); experiment: Inhibition of MAPK/NFkappaB in ICR mouse peritoneal macrophages assessed as reduction in LPS-induced IL6 production at 10 uM pretreated for 0.5 hrs followed by LPS challenge and measured after 24 hrs by ELISA relative to curcumin
RAW264.7 [8] = experiment: Inhibition of MAPK/NFkappaB in ICR mouse RAW264.7 cells assessed as reduction in LPS-induced TNFalpha production pretreated for 0.5 hrs followed by LPS challenge and measured after 24 hrs by ELISA; format: cell-based
[9] = Stability in pH 7.4 phosphate buffer assessed as compound decomposition measured up to 25 mins by UV-Vis spectroscopy; format: physicochemical; conditions: pH 7.4, 25 min
Outline: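 Compound stability was followed by recording UV-visible absorption spectra in phosphate buffer at pH 7.4.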

[10] = biological target: MAP kinase p38 (Mus musculus) (UniProt P47811+O08911+Q9WUI1+Q9Z1B7); experiment: Inhibition of LPS-induced p38 MAPK phosphorylation in ICR mouse RAW264.7 cells at 10 uM preincubated for 0.5 hrs followed by LPS challenge and measured after 30 mins by immunoblotting analysis; format: cell-based
Outline: (§1)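 RAW 264.7 cells were pretreated with compound for 0.5 h and then stimulated with LPS for 30 min. Lysates were resolved on 10% or 12% SDS-PAGE and transferred to nitrocellulose. Membranes were blocked in TBS (pH 7.6) with 0.05% Tween 20 and 5% milk. Blots were probed for p-p38, p38, p-ERK, ERK, IκBα and GAPDH, detected with HRP secondaries and ECL.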

RAW264.7 [11] = experiment: Inhibition of LPS-induced ERK phosphorylation in ICR mouse RAW264.7 cells at 10 uM preincubated for 0.5 hrs followed by LPS challenge and measured after 30 mins by immunoblotting analysis; format: cell-based; outline: as §1
RAW264.7 [12] = experiment: Inhibition of NFkappaB/MAPK signaling in LPS-induced mouse RAW264.7 cells assessed as down regulation of IkappaB expression at 10 uM preincubated for 0.5 hrs followed by LPS-challenge and measured after 30 mins by immunoblotting analysis; format: cell-based; outline: as §1
[13] = biological target: Transcription factor p65 (Mus musculus) (UniProt Q04207); experiment: Inhibition of LPS-induced NFkappaB p65 nuclear translocation in ICR mouse RAW264.7 cells preincubated for 0.5 hrs followed by LPS challenge and measured after 40 mins by DAPI staining-based immunofluorescence microscopic analysis; format: cell-based
Sequence of Transcription factor p65 (Mus musculus) (Q04207 whole entry): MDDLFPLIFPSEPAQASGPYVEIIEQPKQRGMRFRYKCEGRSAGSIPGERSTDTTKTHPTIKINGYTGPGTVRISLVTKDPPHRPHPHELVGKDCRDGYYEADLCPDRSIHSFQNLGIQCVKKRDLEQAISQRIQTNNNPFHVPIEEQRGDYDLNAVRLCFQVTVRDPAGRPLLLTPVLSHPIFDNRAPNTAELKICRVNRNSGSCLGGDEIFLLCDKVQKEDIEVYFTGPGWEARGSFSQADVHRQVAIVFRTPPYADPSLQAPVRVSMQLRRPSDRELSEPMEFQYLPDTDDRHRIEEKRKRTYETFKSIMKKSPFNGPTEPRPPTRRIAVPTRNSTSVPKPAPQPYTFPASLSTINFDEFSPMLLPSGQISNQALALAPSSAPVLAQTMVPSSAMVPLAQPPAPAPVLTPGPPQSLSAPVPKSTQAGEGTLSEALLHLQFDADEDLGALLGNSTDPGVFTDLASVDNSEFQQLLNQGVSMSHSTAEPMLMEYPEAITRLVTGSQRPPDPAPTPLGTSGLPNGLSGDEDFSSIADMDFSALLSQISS
Outline: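 RAW 264.7 cells were pretreated with compound for 0.5 h, then given LPS for 40 min (methods) or 45 min (legend). Cells were fixed with 4% paraformaldehyde and permeabilized in methanol. Anti-p65 (1:200) was applied overnight at 4 °C, then PE-conjugated secondary (1:200) for 2 h. Nuclei were stained with DAPI and cells viewed by fluorescence microscopy.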

RAW264.7 [14] = experiment: Inhibition of MAPK/NFkappaB in ICR mouse RAW264.7 cells assessed as reduction in LPS-induced IL6 production pretreated for 0.5 hrs followed by LPS challenge and measured after 24 hrs by ELISA; format: cell-based

Structure (SMILES) | inhibition (RAW264.7 [1]) | inhibition (RAW264.7 [2]) | Activity (RAW264.7 [3]) | further results
COc1cc(/C=C2\CCCN(C(=O)/C=C/c3ccc(Cl)cc3Cl)C2=O)cc(OC)c1OC | 38.5 to 53.4% | 46.8 to 68.2% | Non-Toxic | –
COc1cc(/C=C2\CCCN(C(=O)/C=C/c3ccc(F)cc3)C2=O)cc(OC)c1OC | – | – | Non-Toxic | inhibition (RAW264.7 [4]): < 85.3%; inhibition (RAW264.7 [5]): < 85.3%; inhibition (RAW264.7 [6]): < 85.3%; inhibition [7]: < 85.3%
COc1cc(/C=C2\CCCN(C(=O)/C=C/c3ccccc3F)C2=O)cc(OC)c1OC | – | – | Non-Toxic | inhibition (RAW264.7 [4]): < 85.3%; inhibition (RAW264.7 [5]): < 85.3%; inhibition (RAW264.7 [6]): < 85.3%; inhibition [7]: < 85.3%
COc1cc(/C=C2\CCCN(C(=O)/C=C/c3ccccc3OC(C)=O)C2=O)cc(OC)c1OC | 39.6 to 99.5% | 39.6 to 99.5% | Non-Toxic | –
COc1cc(/C=C2\CCCN(C(=O)/C=C/c3ccc(F)cc3Cl)C2=O)cc(OC)c1OC | 38.5 to 53.4% | 46.8 to 68.2% | Non-Toxic | –
COc1cc(/C=C/C(=O)CC(=O)/C=C/c2ccc(O)c(OC)c2)ccc1O [CURCUMIN] | Active | Active | Non-Toxic | inhibition (RAW264.7 [8]): Active; Stability [9]: Unstable; inhibition [10]: Active; inhibition (RAW264.7 [11]): Active; inhibition (RAW264.7 [12]): Active; inhibition [13]: Active; inhibition (RAW264.7 [14]): Active
COc1cc(/C=C2\CCCN(C(=O)/C=C/c3c(Cl)cccc3Cl)C2=O)cc(OC)c1OC | 39.6 to 99.5% | 39.6 to 99.5% | Non-Toxic | –
COc1cc(/C=C2\CCCN(C(=O)/C=C/c3ccccc3Cl)C2=O)cc(OC)c1OC | – | – | Non-Toxic | inhibition (RAW264.7 [4]): < 85.3%; inhibition (RAW264.7 [5]): < 85.3%; inhibition (RAW264.7 [6]): < 85.3%; inhibition [7]: < 85.3%
COc1cc(/C=C2\CCCN(C(=O)/C=C/c3cccc(F)c3)C2=O)cc(OC)c1OC | – | – | Non-Toxic | inhibition (RAW264.7 [4]): < 85.3%; inhibition (RAW264.7 [5]): < 85.3%; inhibition (RAW264.7 [6]): < 85.3%; inhibition [7]: < 85.3%
COc1ccc(/C=C/C(=O)N2CCC/C(=C\c3cc(OC)c(OC)c(OC)c3)C2=O)cc1OC(C)=O | 39.6 to 99.5% | 39.6 to 99.5% | Non-Toxic | –
COc1cc(/C=C2\CCCN(C(=O)/C=C/c3cccc(Br)c3)C2=O)cc(OC)c1OC | – | – | Non-Toxic | inhibition (RAW264.7 [4]): < 85.3%; inhibition (RAW264.7 [5]): < 85.3%; inhibition (RAW264.7 [6]): < 85.3%; inhibition [7]: < 85.3%
COc1cc(/C=C2\CCCN(C(=O)/C=C/c3ccc(F)c(F)c3)C2=O)cc(OC)c1OC | 39.6 to 99.5% | 39.6 to 99.5% | Non-Toxic | –
COc1cccc(/C=C/C(=O)N2CCC/C(=C\c3cc(OC)c(OC)c(OC)c3)C2=O)c1OC | inactive | inactive | Non-Toxic | –
COc1ccc(/C=C/C(=O)N2CCC/C(=C\c3cc(OC)c(OC)c(OC)c3)C2=O)c(F)c1 | 39.6 to 99.5% | 39.6 to 99.5% | Non-Toxic | –
COc1cc(/C=C2\CCCN(C(=O)/C=C/c3cc(F)ccc3F)C2=O)cc(OC)c1OC | 38.5 to 53.4% | 46.8 to 68.2% | Non-Toxic | –
COc1cc(/C=C/C(=O)N2CCC/C(=C\c3cc(OC)c(OC)c(OC)c3)C2=O)cc(OC)c1OC | 39.6 to 99.5% | 39.6 to 99.5% | Non-Toxic | –
COc1cc(/C=C2\CCCN(C(=O)/C=C/c3ccc([N+](=O)[O-])cc3)C2=O)cc(OC)c1OC | 38.6% | 94.1% | Non-Toxic | –
COc1cccc(/C=C/C(=O)N2CCC/C(=C\c3cc(OC)c(OC)c(OC)c3)C2=O)c1 | 39.6 to 99.5% | 39.6 to 99.5% | Non-Toxic | –
COc1cc(/C=C2\CCCN(C(=O)/C=C/c3ccccc3C(F)(F)F)C2=O)cc(OC)c1OC | – | – | Non-Toxic | inhibition (RAW264.7 [4]): < 85.3%; inhibition (RAW264.7 [5]): < 85.3%; inhibition (RAW264.7 [6]): < 85.3%; inhibition [7]: < 85.3%
COc1ccc(F)c(/C=C/C(=O)N2CCC/C(=C\c3cc(OC)c(OC)c(OC)c3)C2=O)c1 | 38.5 to 53.4% | 46.8 to 68.2% | Non-Toxic | –
COc1cc(/C=C2\CCCN(C(=O)/C=C/c3cc(C)ccc3C)C2=O)cc(OC)c1OC | 39.6 to 99.5% | 39.6 to 99.5% | Non-Toxic | –
COc1cc(/C=C2\CCCN(C(=O)/C=C/c3ccc(OC(C)=O)cc3)C2=O)cc(OC)c1OC | 39.6 to 99.5% | 39.6 to 99.5% | Non-Toxic | –
COc1cc(OC)c(OC)cc1/C=C/C(=O)N1CCC/C(=C\c2cc(OC)c(OC)c(OC)c2)C1=O | 39.6 to 99.5% | 39.6 to 99.5% | Non-Toxic | –
COc1cc(/C=C2\CCCN(C(=O)/C=C/c3c(F)cccc3Cl)C2=O)cc(OC)c1OC | 38.5 to 53.4% | 46.8 to 68.2% | Non-Toxic | –
COc1cc(/C=C/C(=O)N2CCC=CC2=O)cc(OC)c1OC [PIPLARTINE] | Active | Active | Non-Toxic | –
COc1cc(/C=C2\CCCN(C(=O)/C=C/c3ccccc3O)C2=O)cc(OC)c1OC | 39.6 to 99.5% | 39.6 to 99.5% | Non-Toxic | –
COc1ccccc1/C=C/C(=O)N1CCC/C(=C\c2cc(OC)c(OC)c(OC)c2)C1=O | 39.6 to 99.5% | 39.6 to 99.5% | Non-Toxic | –
COc1cc(/C=C2\CCCN(C(=O)/C=C/c3ccc(Br)cc3)C2=O)cc(OC)c1OC | – | – | Non-Toxic | inhibition (RAW264.7 [4]): < 85.3%; inhibition (RAW264.7 [5]): < 85.3%; inhibition (RAW264.7 [6]): < 85.3%; inhibition [7]: < 85.3%
COc1ccc(/C=C/C(=O)N2CCC/C(=C\c3cc(OC)c(OC)c(OC)c3)C2=O)c(OC)c1 | 39.6 to 99.5% | 39.6 to 99.5% | Non-Toxic | –
